Measured values gathered from unrelated publications.
Lines come from different studies, so protocols differ.
Target: Vascular endothelial growth factor receptor 3 (FLT4, Homo sapiens, UniProt P35916)

CC/C(=N\NC(=O)NCc1cccc(O)c1)c1ccc(O)c(C)c1O — inhibition (enzyme activity; inhibitor; 0.1 µM): 6.1%
CCOc1cc(-c2nncn2C)ccc1Nc1ncc2cc(C)nc(NCC(C)(C)C)c2n1 — inhibition (enzyme activity; inhibitor; FRET; 1 µM): 23%
O=C(Nc1cccnn1)N1CCC(=Cc2cccc(Oc3ccc(C(F)(F)F)cn3)c2)CC1 — remaining binding (cell-free assay; competition with immobilised ligand; 1 µM): 80%
Nc1ncnc2occ(-c3ccc(NC(=O)Nc4cc(C(F)(F)F)ccc4F)cc3)c12 — remaining signal (cell-free assay; 20 µM): 0%
O=C(Nc1cnn(-c2csc(C(=O)NC3COC3)c2)c1)Nc1ccccc1Cl — remaining activity (enzyme activity; inhibitor; 5 µM): 93.5%
Clc1ccc(Nc2nnc(Cc3ccncc3)c3ccccc23)cc1 — remaining signal (cell-free assay; 0.5 µM): 62.8%
CC(=O)C1=C(C)N(c2cccc(C(F)(F)F)c2)C(=O)N[C@@H]1c1ccc(C#N)nc1 — remaining binding (cell-free assay; competition with immobilised ligand; 1 µM): 100%
COc1cc(Cl)c(C(=O)N[C@@H](CN[C@H]2CC[C@@H](N)CC2)Cc2ccc(C#N)cc2)cc1-c1ccc(CN[C@H](C)c2ccc(C)cc2)o1 — remaining activity (enzyme activity; inhibitor; 1 µM): 93%
C[C@@H]1CN(c2cc(-c3n[nH]c4ccc(OC5(C)CC5)cc34)ncn2)C[C@H](C)O1 — remaining binding (cell-free assay; competition with immobilised ligand; 0.1 µM): 100%
N#CCCc1ccc2c(c1)-c1[nH]c3ccc([N+](=O)[O-])cc3c1CC(=O)N2 — remaining signal (cell-free assay; 0.5 µM): 66.5%
CCCOc1ccc(OC)c(F)c1C(=O)c1ccc(C(=O)N[C@@H]2CNC[C@H]2NC(=O)c2ccc3[nH]ncc3c2)cc1 — remaining activity (enzyme activity; inhibitor; 10 µM): 8%
CCCS(=O)(=O)Nc1ccc(F)c(C(=O)c2c[nH]c3ncc(-c4ccc(Cl)cc4)cc23)c1F — inhibition (enzyme activity; inhibitor; 1 µM): < 10%
CC(C)(O)c1cncc(-c2nc3ccc(F)cc3n2C2CC2)c1 — remaining binding (cell-free assay; competition with immobilised ligand; 1 µM): 100%
Cc1sc(C(=O)NC2COC2)cc1-n1cc(NC(=O)Nc2c(F)cccc2Cl)cn1 — remaining activity (enzyme activity; inhibitor; 10 µM): 79.2%
O=C(N[C@H]1CCCCC/C=C\C2C[C@@]2(C(=O)O)NC(=O)[C@@H]2C[C@@H](Oc3ccncc3)CN2C1=O)OC1CCCC1 (some centres unmarked) — remaining binding (cell-free assay; competition with immobilised ligand; 1 µM): 93%
COc1cc2c(Nc3ccc(Br)cc3F)ncnc2cc1OCC1CCN(C)CC1 — remaining signal (cell-free assay; 0.5 µM): 16.1%
Cc1cc(NC(=O)c2cccc3cc(-c4cccc5[nH]nc(N)c45)ccc23)ccc1F — activity vs control (enzyme activity; inhibitor; 0.1 µM): 1%
O=C1Nc2ccc(Cl)cc2C1=Cc1cc(Cl)c(O)c(Cl)c1 — remaining signal (cell-free assay; 0.5 µM): 87.3%
CN(C(=O)c1ccccc1)c1cc(N(C)c2ccc3c(c2)CCc2ccc(C(=O)NCCN4CCOCC4)cc2C3=O)ccc1F — remaining binding (cell-free assay; competition with immobilised ligand; 1 µM): 87%
COc1cc2ncnc(Nc3ccc(Oc4ccccc4)cc3C)c2cc1OC — inhibition (enzyme activity; inhibitor; 1 µM): 17%
